Assay results taken from article PMC3927397 (Journal of medicinal chemistry, 2013).

Legend:
IKKβ = details: ref 22 (Kasinski et al.); cited from earlier work
[1] = target: cytoplasmic tyrosine kinase Src (Homo sapiens, UniProt P12931); assay: Preliminary kinase screen, Src; type: biochemical; details: small panel of kinases
[2] = target: receptor tyrosine kinase IGFR (Homo sapiens, UniProt P08069); assay: Preliminary kinase screen, IGFR; type: biochemical; details: small panel of kinases
[3] = cited from earlier work
MEK1 = MEK1 (Homo sapiens, UniProt Q02750); assay: Z'-LYTE MAP2K1; type: biochemical; details: preliminary screen, small panel of kinases
Sequence of MEK1 (Q02750 whole entry): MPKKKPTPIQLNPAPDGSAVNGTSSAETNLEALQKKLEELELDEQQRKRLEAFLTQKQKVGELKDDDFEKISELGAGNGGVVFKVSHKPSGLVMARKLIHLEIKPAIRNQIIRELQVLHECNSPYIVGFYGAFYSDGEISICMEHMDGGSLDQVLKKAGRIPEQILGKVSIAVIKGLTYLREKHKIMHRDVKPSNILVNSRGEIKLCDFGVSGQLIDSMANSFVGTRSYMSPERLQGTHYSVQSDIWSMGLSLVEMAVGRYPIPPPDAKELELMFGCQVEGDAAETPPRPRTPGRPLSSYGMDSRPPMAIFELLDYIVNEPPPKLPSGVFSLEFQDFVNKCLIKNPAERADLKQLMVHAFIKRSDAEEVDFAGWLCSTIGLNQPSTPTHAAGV

IRAK4 = target: T1, IRAK4 (Homo sapiens, UniProt Q9NWZ3); assay: Kinase profile screen at 5 μM, IRAK4; type: biochemical; details: read-out: inhibition of IRAK4
T1 sequence (Q9NWZ3 1-460): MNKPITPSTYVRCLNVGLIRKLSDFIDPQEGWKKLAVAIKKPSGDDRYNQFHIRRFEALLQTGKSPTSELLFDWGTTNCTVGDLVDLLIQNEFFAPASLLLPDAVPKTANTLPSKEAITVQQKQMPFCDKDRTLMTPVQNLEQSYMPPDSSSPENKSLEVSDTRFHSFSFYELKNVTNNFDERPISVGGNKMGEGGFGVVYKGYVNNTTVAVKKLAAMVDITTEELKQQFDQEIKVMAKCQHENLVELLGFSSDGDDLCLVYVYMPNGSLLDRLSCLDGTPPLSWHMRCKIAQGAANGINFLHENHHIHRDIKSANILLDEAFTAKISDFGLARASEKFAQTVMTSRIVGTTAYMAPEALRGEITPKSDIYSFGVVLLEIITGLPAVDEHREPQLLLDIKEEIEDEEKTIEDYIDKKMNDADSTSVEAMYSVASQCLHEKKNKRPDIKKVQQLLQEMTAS
Summary of the method: (§1)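 Most kinases used the Z'Lyte read-out: a FRET-labelled peptide, protease development, and coumarin/fluorescein emission ratio. Some used Adapta (ADP TR-FRET) or a kinase cascade. Protease- and fluorescence-interference control wells were included. Values above 100% or below 0% were taken as maximal or no inhibition.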

EGFR = EGFR (Homo sapiens, UniProt P00533); assay: Kinase profile screen at 5 μM, EGFR; type: biochemical; details: read-out: inhibition of EGFR
Sequence of EGFR (P00533 25-1210, species assumed): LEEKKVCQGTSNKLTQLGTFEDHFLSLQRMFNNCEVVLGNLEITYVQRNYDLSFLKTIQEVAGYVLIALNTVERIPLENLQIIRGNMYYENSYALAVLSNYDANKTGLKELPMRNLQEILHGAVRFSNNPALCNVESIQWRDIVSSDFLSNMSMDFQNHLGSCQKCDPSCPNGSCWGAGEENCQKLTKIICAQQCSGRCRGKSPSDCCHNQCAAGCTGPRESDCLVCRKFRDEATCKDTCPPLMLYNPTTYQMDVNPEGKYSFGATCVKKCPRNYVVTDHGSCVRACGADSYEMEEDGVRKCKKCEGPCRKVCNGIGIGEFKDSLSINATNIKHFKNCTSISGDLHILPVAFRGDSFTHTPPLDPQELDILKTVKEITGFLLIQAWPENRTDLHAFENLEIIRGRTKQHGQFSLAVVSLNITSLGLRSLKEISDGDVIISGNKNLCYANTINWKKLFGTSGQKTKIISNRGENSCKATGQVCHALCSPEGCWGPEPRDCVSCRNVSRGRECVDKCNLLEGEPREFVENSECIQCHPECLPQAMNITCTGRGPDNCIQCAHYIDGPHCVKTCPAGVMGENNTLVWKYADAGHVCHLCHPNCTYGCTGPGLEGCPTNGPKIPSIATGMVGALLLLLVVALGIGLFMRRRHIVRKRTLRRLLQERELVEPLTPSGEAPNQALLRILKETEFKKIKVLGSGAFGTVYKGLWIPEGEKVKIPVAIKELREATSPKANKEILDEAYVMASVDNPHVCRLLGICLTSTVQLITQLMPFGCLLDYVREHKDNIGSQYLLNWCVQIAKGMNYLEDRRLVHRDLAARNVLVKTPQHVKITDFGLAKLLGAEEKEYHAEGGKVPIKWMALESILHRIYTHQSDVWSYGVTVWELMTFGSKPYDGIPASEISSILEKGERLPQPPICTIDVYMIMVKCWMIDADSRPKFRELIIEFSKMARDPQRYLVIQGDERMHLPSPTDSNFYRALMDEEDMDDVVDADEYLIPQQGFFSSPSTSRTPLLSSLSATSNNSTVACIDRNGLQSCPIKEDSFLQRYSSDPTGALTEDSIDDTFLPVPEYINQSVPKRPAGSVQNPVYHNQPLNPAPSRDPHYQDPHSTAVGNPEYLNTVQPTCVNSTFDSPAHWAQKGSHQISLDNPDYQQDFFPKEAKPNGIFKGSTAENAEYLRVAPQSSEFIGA
Summary of the method: as §1

RAF1 = RAF1 (Homo sapiens, UniProt P04049, Y340D/Y341D); assay: Z'-LYTE RAF1; type: biochemical; details: preliminary screen, small panel of kinases
CDK7 = CDK7 (Homo sapiens, UniProt P50613); assay: Kinase profile screen at 5 μM, CDK7; type: biochemical; details: read-out: inhibition of CDK7
Summary of the method: as §1

PRKCβ1 = PRKCβ1 (Homo sapiens, UniProt P05771); assay: Kinase profile screen at 5 μM, PRKCβ1; type: biochemical; details: read-out: inhibition of PRKCβ1
Summary of the method: as §1

IKBKB (IKKβ) = target: T2, IKBKB (IKKβ) (Homo sapiens, UniProt O14920); assay: Z'-LYTE in vitro kinase assay, IKKβ; type: biochemical; details: preliminary screen, small panel of kinases
T2 sequence (O14920 1-756): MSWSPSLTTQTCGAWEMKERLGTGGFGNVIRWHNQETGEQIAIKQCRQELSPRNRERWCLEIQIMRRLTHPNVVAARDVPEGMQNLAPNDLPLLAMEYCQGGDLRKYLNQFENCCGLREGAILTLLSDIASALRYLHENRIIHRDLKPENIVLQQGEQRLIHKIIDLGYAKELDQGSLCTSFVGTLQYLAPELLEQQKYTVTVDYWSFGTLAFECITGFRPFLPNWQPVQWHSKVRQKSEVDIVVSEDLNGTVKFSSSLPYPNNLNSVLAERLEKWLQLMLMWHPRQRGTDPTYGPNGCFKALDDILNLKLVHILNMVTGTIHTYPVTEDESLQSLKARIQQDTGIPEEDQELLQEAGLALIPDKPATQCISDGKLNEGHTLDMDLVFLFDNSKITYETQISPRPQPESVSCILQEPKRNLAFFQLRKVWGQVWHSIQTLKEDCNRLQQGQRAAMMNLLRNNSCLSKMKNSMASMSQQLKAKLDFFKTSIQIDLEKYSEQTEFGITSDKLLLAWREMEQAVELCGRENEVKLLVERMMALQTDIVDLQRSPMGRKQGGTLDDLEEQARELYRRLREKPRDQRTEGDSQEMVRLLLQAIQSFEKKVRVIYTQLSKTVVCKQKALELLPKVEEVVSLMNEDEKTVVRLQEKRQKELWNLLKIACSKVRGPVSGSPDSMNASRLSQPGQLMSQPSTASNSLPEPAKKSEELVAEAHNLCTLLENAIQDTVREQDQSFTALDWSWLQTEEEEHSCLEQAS

panel of 50 kinases = assay: Kinase profile screen, 50-kinase panel; type: biochemical; details: 5 μM, of fifty kinases tested
Summary of the method: as §1

PIM1 = PIM1 (Homo sapiens, UniProt P11309); assay: Kinase profile screen at 5 μM, PIM1; type: biochemical; details: read-out: inhibition of PIM1
Sequence of PIM1 (P11309 whole entry, species assumed): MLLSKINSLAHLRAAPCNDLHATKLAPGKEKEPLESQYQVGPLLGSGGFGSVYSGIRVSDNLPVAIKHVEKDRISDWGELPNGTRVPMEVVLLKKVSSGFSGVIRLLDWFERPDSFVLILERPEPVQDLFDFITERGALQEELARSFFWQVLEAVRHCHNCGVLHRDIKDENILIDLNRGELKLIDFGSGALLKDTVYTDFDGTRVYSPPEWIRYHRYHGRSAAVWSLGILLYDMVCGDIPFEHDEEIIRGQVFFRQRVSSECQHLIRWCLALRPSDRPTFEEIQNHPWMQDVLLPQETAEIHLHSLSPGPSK
Summary of the method: as §1

AKT2 [4] = target: T3, AKT2 (Homo sapiens, UniProt P31751); assay: Z'-LYTE in vitro kinase assay, AKT2; type: biochemical; details: preliminary screen, small panel of kinases
T3 sequence (P31751 whole entry): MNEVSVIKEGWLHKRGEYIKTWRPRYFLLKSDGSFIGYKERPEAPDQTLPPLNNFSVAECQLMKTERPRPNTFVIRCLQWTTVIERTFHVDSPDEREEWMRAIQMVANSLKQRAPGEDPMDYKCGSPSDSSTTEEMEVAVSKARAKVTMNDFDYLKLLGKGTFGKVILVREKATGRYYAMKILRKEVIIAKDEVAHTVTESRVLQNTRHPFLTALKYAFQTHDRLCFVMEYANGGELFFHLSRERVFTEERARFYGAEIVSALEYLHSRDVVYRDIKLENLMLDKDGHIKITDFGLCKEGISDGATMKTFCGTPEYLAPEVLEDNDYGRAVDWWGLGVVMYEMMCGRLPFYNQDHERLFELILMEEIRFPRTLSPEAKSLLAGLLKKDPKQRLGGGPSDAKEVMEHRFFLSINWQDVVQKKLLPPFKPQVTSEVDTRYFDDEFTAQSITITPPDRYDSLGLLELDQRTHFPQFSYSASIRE

AKT2 [5] = target: T3, AKT2; assay: ADP Quest enzyme kinetics, Michaelis-Menten global analysis; type: biochemical; details: varying ATP and inhibitor concentrations
Summary of the method: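 Purified recombinant human AKT2 with Crosstide peptide substrate; reactions run 10-90 min using fresh samples at varying ATP and inhibitor concentrations. ADP Quest enzyme-coupled fluorescence gave total ADP, and rates came from ADP formed over time. Rates were fitted by global non-linear regression to Michaelis-Menten competitive (shared Ki and Vmax) and mixed (shared Ki, α) models, with Ki and Vmax >0.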

KDR (VEGFR2) = KDR (VEGFR2) (Homo sapiens, UniProt P35968); assay: Z'-LYTE in vitro kinase assay, KDR; type: biochemical; details: read-out: inhibition of KDR
AKT1 (PKB alpha) = AKT1 (PKB alpha) (Homo sapiens, UniProt P31749); assay: Z'-LYTE in vitro kinase assay, AKT1; type: biochemical; details: preliminary screen, small panel of kinases
Sequence of AKT1 (PKB alpha) (P31749 whole entry): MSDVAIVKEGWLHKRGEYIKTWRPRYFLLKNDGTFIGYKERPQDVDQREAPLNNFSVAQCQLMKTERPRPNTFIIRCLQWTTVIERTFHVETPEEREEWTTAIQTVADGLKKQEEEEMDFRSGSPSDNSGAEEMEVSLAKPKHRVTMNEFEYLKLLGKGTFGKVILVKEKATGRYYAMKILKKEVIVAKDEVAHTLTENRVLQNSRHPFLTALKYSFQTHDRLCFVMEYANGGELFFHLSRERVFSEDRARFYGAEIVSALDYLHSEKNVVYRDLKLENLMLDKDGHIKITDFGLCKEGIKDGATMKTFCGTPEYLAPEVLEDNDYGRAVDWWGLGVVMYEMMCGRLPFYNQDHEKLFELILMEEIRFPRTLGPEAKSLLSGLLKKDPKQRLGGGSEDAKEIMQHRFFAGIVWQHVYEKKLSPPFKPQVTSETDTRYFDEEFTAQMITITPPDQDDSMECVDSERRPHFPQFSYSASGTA

ACVR1B = target: T4, ACVR1B (Homo sapiens, UniProt P36896); assay: Kinase profile screen at 5 μM, ACVR1B; type: biochemical; details: read-out: inhibition of ACVR1B
T4 sequence (P36896 24-505): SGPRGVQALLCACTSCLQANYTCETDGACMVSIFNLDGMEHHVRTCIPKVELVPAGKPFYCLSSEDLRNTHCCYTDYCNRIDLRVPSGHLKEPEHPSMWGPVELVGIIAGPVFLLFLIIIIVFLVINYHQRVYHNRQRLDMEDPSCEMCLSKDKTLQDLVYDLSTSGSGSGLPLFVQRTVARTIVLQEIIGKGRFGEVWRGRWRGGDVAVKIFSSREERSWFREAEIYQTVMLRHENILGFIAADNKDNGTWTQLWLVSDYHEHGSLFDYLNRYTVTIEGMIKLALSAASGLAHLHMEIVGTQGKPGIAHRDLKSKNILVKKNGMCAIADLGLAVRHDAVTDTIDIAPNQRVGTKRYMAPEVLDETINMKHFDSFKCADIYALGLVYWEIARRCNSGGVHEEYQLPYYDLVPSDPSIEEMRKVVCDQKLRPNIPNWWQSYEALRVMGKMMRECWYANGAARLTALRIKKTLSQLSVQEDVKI
Summary of the method: as §1

NEK1 = target: T5, NEK1 (Homo sapiens, UniProt Q96PY6); assay: Z'-LYTE in vitro kinase assay, NEK1; type: biochemical; details: read-out: inhibition of NEK1
T5 sequence (Q96PY6 1-1258): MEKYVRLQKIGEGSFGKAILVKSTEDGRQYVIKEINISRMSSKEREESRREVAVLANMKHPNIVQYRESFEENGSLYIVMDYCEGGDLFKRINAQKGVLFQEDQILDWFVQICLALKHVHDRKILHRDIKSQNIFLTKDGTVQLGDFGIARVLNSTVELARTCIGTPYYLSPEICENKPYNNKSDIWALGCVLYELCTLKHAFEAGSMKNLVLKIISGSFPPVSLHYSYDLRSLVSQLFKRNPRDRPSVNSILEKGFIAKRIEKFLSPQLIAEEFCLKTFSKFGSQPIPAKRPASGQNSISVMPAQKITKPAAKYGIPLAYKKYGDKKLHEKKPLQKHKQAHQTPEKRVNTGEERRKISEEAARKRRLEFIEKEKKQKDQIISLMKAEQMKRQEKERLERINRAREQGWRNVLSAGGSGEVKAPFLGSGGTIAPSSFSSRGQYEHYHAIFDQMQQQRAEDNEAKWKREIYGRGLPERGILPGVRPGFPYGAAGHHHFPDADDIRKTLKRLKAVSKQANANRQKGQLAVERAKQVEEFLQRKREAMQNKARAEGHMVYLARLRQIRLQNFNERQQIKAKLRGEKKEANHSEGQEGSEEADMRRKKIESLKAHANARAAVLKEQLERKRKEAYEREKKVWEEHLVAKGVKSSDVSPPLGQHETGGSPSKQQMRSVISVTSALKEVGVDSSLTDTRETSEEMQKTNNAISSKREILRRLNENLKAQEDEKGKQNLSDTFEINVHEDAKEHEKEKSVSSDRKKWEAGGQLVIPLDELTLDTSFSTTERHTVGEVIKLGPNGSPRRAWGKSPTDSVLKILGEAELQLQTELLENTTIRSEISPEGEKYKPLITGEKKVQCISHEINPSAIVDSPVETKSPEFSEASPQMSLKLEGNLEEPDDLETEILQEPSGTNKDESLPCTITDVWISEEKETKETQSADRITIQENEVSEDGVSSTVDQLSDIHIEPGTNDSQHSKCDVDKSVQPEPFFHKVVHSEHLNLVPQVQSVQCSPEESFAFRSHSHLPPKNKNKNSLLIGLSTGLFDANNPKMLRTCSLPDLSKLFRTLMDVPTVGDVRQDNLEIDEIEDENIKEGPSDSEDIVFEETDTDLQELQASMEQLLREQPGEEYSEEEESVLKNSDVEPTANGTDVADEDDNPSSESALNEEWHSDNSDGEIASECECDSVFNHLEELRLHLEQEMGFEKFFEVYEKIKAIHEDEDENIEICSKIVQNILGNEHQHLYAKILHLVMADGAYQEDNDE

CHEK1 = target: T6, CHEK1 (Homo sapiens, UniProt O14757); assay: Kinase profile screen at 5 μM, CHEK1; type: biochemical; details: read-out: inhibition of CHEK1
T6 sequence (O14757 1-476): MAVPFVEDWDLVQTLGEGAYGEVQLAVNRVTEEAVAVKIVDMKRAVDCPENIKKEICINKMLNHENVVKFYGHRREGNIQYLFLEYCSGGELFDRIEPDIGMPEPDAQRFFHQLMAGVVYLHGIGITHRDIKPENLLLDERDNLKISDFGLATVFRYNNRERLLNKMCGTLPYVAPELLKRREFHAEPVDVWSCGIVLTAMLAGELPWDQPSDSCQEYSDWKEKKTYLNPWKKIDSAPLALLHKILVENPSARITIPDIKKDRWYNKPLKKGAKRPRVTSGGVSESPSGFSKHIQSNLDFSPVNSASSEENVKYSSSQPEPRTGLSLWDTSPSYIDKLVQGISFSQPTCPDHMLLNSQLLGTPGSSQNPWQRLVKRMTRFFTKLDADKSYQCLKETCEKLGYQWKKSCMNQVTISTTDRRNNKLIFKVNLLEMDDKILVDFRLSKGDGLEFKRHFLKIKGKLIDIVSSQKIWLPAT
Summary of the method: as §1

CDK2 = CDK2 (Homo sapiens, UniProt P24941); assay: Kinase profile screen at 5 μM, CDK2; type: biochemical; details: read-out: inhibition of CDK2
Summary of the method: as §1

Sequence of receptor tyrosine kinase IGFR (P08069 31-1367): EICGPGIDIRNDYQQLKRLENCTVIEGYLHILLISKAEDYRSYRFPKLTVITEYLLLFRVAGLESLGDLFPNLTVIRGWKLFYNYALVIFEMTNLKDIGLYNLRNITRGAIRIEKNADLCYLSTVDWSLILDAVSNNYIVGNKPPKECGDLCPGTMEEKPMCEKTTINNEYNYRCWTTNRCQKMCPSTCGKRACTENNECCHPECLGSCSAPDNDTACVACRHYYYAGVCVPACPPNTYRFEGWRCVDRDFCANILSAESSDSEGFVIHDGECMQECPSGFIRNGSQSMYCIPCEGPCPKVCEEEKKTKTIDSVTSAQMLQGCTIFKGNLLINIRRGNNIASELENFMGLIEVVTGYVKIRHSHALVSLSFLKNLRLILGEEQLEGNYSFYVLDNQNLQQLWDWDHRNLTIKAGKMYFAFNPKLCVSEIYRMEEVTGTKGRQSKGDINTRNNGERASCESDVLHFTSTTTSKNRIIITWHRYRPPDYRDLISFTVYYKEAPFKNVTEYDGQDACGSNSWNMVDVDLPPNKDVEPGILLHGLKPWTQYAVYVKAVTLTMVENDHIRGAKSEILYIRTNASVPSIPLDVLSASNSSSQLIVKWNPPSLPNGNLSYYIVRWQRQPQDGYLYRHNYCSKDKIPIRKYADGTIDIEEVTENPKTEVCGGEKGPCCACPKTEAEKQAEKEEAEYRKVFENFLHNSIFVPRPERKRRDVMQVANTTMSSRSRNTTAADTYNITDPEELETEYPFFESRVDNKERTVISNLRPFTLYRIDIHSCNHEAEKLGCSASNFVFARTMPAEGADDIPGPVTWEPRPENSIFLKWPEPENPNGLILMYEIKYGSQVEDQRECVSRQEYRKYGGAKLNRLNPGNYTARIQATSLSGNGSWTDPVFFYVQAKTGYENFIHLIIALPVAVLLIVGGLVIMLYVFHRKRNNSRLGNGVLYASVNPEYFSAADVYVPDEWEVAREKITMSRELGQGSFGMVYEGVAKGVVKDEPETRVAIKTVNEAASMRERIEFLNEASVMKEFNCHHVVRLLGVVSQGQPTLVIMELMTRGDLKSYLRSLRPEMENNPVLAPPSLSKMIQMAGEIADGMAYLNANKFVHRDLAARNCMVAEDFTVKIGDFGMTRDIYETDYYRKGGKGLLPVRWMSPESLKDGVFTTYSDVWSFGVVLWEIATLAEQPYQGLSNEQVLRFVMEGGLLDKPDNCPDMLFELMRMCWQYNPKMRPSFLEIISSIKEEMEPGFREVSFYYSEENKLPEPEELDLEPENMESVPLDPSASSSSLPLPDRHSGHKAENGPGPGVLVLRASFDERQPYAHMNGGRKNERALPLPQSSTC
Sequence of cytoplasmic tyrosine kinase Src (P12931 whole entry): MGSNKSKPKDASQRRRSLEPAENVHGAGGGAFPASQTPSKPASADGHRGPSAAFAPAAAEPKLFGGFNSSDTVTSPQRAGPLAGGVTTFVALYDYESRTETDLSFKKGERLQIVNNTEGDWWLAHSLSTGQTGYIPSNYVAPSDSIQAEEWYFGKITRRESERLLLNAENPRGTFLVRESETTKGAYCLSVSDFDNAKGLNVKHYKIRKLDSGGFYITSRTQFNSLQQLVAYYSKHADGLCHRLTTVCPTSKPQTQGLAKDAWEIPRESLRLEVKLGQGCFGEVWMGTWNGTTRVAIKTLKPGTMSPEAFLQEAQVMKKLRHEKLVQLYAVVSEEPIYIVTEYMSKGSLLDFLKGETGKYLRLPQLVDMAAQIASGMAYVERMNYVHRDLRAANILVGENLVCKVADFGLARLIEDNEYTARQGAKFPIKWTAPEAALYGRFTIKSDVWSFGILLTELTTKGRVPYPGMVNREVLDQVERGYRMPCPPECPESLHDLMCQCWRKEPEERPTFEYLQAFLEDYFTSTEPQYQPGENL

O=C1/C(=C/c2ccccc2F)CNC/C1=C\c1ccccc1F [Compound 3, 3,5-bis(2-flurobenzylidene)piperidin-4-one]
mechanism of IKKβ blockade (IKKβ): mixed mechanism
inhibition of Src [1]: weak effect
inhibition of IGFR [2]: no measurable inhibition

O=C1/C(=C/c2ccccn2)CNC/C1=C\c1ccccn1 [Compound 4, 3,5-Bis(2-pyridinylmethylidene)-4-piperidone]
kinase suppression by comparison with curcumin [3]: ≥ 10 fold
inhibition of MEK1 (MEK1): moderate inhibition
inhibition at 5 µM (IRAK4): ≤ 10%
inhibition at 5 µM (EGFR): ≤ 10%
inhibition of RAF1 (RAF1): moderate inhibition
inhibition at 5 µM (CDK7): ≤ 10%
inhibition at 5 µM (PRKCβ1): ≥ 85%
inhibition of IKKβ (IKBKB (IKKβ)): moderate inhibition
number of kinases inhibited at ≤40% (panel of 50 kinases): 28
number of kinases with 40-80% inhibition (modestly blocked) (panel of 50 kinases): twelve
inhibition at 5 µM (PIM1): ≤ 10%
inhibition of AKT2 (AKT2 [4]): significantly increased blocking action
inhibition of Src [1]: weak effect
α (mixed-model parameter, global analysis of Michaelis-Menten graph) (AKT2 [5]): 31
inhibition at 5 µM (KDR (VEGFR2)): ≥ 85%
inhibition of IGFR [2]: no measurable inhibition
inhibition of AKT1 (AKT1 (PKB alpha)): significantly increased blocking action
inhibition at 5 µM (ACVR1B): ≤ 10%
inhibition at 5 µM (NEK1): ≥ 85%
inhibition at 5 µM (CHEK1): ≥ 85%
inhibition at 5 µM (CDK2): ≤ 10%
